Results: ChEMBL document CHEMBL4613227, “Synthesis and evaluation of the HIF-1α inhibitory activity of 3(5)-substituted-4-(quinolin-4-yl)- and 4-(2-phenylpyridin-4-yl)pyrazoles as inhibitors of ALK5” (Bioorg Med Chem Lett, 2020)
pIC50: −log10 of the molar value. Activity calls are given as the source filed them. The rule behind the calls is not given here.

Key:
[1] = biological target: Mitogen-activated protein kinase 14 (Homo sapiens, UniProt Q16539); assay: Inhibition of recombinant human p38alpha expressed in Escherichia coli
How it was run: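 IC50 determination against ALK5 (human GST-fusion, Sf9 baculovirus) and p38α (untagged human, E. coli); values averaged from three independent experiments run in triplicate.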

[2] = biological target: Hypoxia-inducible factor 1-alpha (Homo sapiens) (UniProt Q16665); assay: Inhibition of HIF1-alpha (unknown origin)
[3] = tested on: HCT-116; assay: Inhibition of TNFalpha-induced HIF1alpha expression in human HCT116 cells at 10 to 50 uM by Western blot analysis; type: functional, cell-based
How it was run: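 HCT116 exposed to TNF 10 ng/mL for 24 h with graded concentrations; total protein blotted for HIF-1α, Topo-I reprobe as loading control.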

[4] = tested on: HCT-116; assay: Inhibition of HIF1alpha accumulation in hypoxia-induced human HCT116 cells at 50 uM preincubated for 30 mins in presence of proteasome inhibitor MG-132 followed by compound addition and measured after 12 hrs under hypoxic condition by Western blot analysis; type: functional, cell-based
How it was run: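 HCT116 pretreated with MG-132 (10 μM) 30 min, then compound (50 μM) under 1% O₂ for 12 h; nuclear HIF-1α by Western blot, Topo-I loading control.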

[5] = tested on: HCT-116; assay: Induction of apoptosis in human HCT116 cells assessed as early apoptotic cells at 50 uM after 12 hrs by Annexin-V/PI-staining based flow cytometric analysis (reference value: 1%); type: functional
[6] = tested on: HCT-116; assay: Induction of apoptosis in human HCT116 cells assessed as late apoptotic cells at 50 uM after 12 hrs by Annexin-V/PI-staining based flow cytometric analysis (reference value: 0.2%); type: functional
[7] = tested on: HCT-116; assay: Induction of apoptosis in human HCT116 cells assessed as necrotic cells at 50 uM after 12 hrs by Annexin-V/PI-staining based flow cytometric analysis (reference value: 3.5%); type: functional
[8] = tested on: HCT-116; assay: Induction of apoptosis in human HCT116 cells assessed as viable cells at 50 uM preincubated for 12 hrs followed by TNF stimulation and measured after 24 hrs by Annexin-V/PI-staining based flow cytometric analysis (reference value: 92.4%); type: functional; settings: read-out: Activity
[9] = tested on: HCT-116; assay: Induction of apoptosis in human HCT116 cells assessed as early apoptotic cells at 50 uM preincubated for 12 hrs followed by TNF stimulation and measured after 24 hrs by Annexin-V/PI-staining based flow cytometric analysis (reference value: 2.8%); type: functional
[10] = tested on: HCT-116; assay: Induction of apoptosis in human HCT116 cells assessed as late apoptotic cells at 50 uM preincubated for 12 hrs followed by TNF stimulation and measured after 24 hrs by Annexin-V/PI-staining based flow cytometric analysis (reference value: 1.4%); type: functional
[11] = tested on: HCT-116; assay: Induction of apoptosis in human HCT116 cells assessed as necrotic cells at 50 uM preincubated for 12 hrs followed by TNF stimulation and measured after 24 hrs by Annexin-V/PI-staining based flow cytometric analysis (reference value: 3.6%); type: functional
[12] = tested on: HCT-116; assay: Induction of apoptosis in human HCT116 cells assessed as effect on cleaved caspase 8 expression at 50 uM after 12 hrs by Western blot analysis; type: functional, cell-based
[13] = tested on: HCT-116; assay: Induction of apoptosis in human HCT116 cells assessed as effect on cleaved caspase 3 expression at 50 uM after 12 hrs by Western blot analysis; type: functional, cell-based
[14] = tested on: HCT-116; assay: Induction of apoptosis in human HCT116 cells assessed as effect on cleaved caspase 8 expression at 50 uM preincubated for 12 hrs followed by TNF-stimulation and measured after 24 hrs by Western blot analysis; type: functional, cell-based
How it was run: (§1)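 HCT116 pretreated 12 h with 50 μM, then TNF (10 ng/mL) 24 h; whole cell extracts blotted for cleaved caspase-8, cleaved caspase-3, cleaved PARP, tubulin.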

[15] = tested on: HCT-116; assay: Induction of apoptosis in human HCT116 cells assessed as effect on cleaved caspase-3 expression at 50 uM preincubated for 12 hrs followed by TNF-stimulation and measured after 24 hrs by Western blot analysis; type: functional, cell-based; how it was run: as §1
[16] = tested on: HCT-116; assay: Down regulation of TNF-induced ICAM-1 protein expression in human HCT116 cells at 50 uM pretreated for 12 hrs followed by TNF stimulation and measured after 24 hrs by Western blot analysis; type: functional, cell-based
How it was run: (§2)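 HCT116 pretreated 12 h with 50 μM, then TNF (10 ng/mL) 24 h; whole cell extracts immunoblotted for ICAM-1, MMP-9, VEGF with tubulin as loading reference.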

[17] = tested on: HCT-116; assay: Down regulation of TNF-induced VEGF protein expression in human HCT116 cells at 50 uM pretreated for 12 hrs followed by TNF stimulation and measured after 24 hrs by Western blot analysis; type: functional, cell-based; how it was run: as §2
[18] = tested on: HCT-116; assay: Down regulation of TNF-induced ICAM-1 mRNA expression in human HCT116 cells at 50 uM pretreated for 12 hrs followed by TNF stimulation and measured after 12 hrs by Western blot analysis; type: functional, cell-based; settings: in the assay text read “RT-PCR analysis” for “Western blot analysis”
How it was run: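 HCT116 preincubated 12 h with graded concentrations, then TNF 10 ng/mL for a further 12 h; ICAM-1, VEGF, MMP-9 transcripts measured by RT-PCR, GAPDH for equal RNA loading.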

[19] = tested on: HUVEC; assay: Inhibition of TNF-induced cell migration in HUVEC at 50 uM after 24 hrs by scratch wound healing assay; type: functional, cell-based; settings: Homo sapiens
How it was run: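 HUVEC scratch assay: cells pretreated with graded concentrations, with or without TNF (10 ng/mL); uncovered area photographed at 24 h.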

[20] = tested on: HCT-116; assay: Antiproliferative activity against human HCT116 cells assessed as reduction in TNF-induced number of Edu positive cells at 50 uM pretreated for 12 hrs followed by TNF stimulation and measured after 30 mins by Edu-incorporation based fluorescence microscopic analysis; type: functional, cell-based
How it was run: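 HCT116 cells pretreated 12 h (50 μM), then TNF 10 ng/ml for 30 min; EdU-labelled proliferating cells examined by fluorescence microscopy; mean ± SD of three independent experiments.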

[21] = tested on: HCT-116; assay: Inhibition of colony formation in TNF-induced human HCT116 cells pretreated with compound for 12 hrs before TNF stimulation for 30 mins and followed by replacement of fresh medium incubated for 10 days by crystal violet staining based analysis; type: functional, cell-based
How it was run: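 HCT116 treated 12 h (10, 30, 50 μM), then TNF 10 ng/ml 30 min; medium replaced, growth continued 10 days; crystal violet staining; mean ± SD of three independent experiments.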

Sequence of Hypoxia-inducible factor 1-alpha (Homo sapiens) (Q16665 whole entry, looked up): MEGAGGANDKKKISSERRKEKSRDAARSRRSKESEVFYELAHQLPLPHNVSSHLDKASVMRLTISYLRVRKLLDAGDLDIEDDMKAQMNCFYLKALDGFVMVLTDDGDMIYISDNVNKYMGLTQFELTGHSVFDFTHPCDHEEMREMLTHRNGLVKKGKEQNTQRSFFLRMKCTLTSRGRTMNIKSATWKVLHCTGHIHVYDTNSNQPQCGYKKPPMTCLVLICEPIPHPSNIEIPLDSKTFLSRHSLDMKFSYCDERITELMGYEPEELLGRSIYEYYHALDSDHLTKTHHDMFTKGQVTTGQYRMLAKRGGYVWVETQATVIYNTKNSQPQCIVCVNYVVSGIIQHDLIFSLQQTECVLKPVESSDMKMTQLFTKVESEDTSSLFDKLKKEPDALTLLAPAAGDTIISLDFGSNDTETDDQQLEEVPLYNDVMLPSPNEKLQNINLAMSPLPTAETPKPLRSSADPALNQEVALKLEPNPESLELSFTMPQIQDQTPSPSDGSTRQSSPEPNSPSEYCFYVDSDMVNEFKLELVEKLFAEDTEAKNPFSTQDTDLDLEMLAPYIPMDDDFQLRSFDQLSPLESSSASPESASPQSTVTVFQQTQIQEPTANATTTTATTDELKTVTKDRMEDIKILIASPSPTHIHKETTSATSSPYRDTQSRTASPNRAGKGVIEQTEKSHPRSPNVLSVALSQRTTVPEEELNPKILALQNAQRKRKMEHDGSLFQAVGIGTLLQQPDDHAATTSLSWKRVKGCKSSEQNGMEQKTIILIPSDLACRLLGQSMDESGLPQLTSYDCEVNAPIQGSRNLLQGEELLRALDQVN
Sequence of Mitogen-activated protein kinase 14 (Q16539 whole entry, the tested form may be a part): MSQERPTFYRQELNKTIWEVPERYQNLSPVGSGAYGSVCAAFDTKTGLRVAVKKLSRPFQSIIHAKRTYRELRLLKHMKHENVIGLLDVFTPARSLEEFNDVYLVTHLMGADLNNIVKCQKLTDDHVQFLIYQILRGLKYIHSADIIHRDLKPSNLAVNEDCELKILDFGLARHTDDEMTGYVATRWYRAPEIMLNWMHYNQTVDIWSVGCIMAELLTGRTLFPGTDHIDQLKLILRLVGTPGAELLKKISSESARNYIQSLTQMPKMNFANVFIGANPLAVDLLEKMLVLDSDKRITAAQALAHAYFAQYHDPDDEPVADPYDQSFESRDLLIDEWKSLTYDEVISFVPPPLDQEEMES

pIC50 [1]: 6.98
inhibition [2]: Active
SMILES: Cc1cccc(-c2nn(CC(=S)Nc3cccc(C#N)c3)cc2-c2ccnc3ccccc23)n1
inhibition [3]: Active
inhibition [4]: Active
Activity [5]: 3.1%
Activity [6]: 3.2%
Activity [7]: 8.5%
viability at 50 µM [8]: 86.8%
Activity [9]: 4.4%
Activity [10]: 3.6%
Activity [11]: 5.4%
Activity [12]: Active
Activity [13]: Active
Activity [14]: Active
Activity [15]: Active
Activity [16]: Active
Activity [17]: Active
Activity [18]: Active
inhibition [19]: Active
Activity [20]: Active
inhibition [21]: Dose-dependent effect
